For assay [1], the system named is E6SM. Kind of assay: Inhibition of Herpes simplex virus-1, KOS strain induced cytopathicity in E6SM cell line. Type of assay: functional, cell-based. The note with it: Homo sapiens. In short, it runs like this: (§1)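 Inhibition of virus-induced cytopathicity in confluent cell cultures in 96-well plates inoculated with 100 CCID50 of virus; 1 CCID50 is the virus dose infecting 50% of cultures. EC50 is based on reduction of cytopathicity.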

Assay [2] has as its system Moloney murine sarcoma virus. Kind of assay: Inhibition of moloney sarcoma virus (MSV) induced cytopathicity in C3H/3T3 embryo fibroblast cells. Type of assay: functional, organism-based. The essentials:
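C3H/3T3 murine embryo fibroblasts were seeded in 48-well plates and infected 24 h later with 80 focus-forming units of MSV. MSV stock was prepared from tumours in NMRI mice. Virus adsorbed for 10-120 min at 37 °C, then fresh medium with compound dilutions was added. Transformation was examined microscopically after 6 days.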
(Protection from cytopathic effect is a common read-out in antiviral testing.)

Assay [3] deals with CCRF-CEM. The assay is described as follows: Inhibition of Human immunodeficiency virus (HIV)-2 ROD strain induced cytopathicity in CEM cell line. It counts as functional, cell-based. In short, it runs like this: (§2)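 CEM cells were infected with 100 CCID50 per mL of HIV-1 (IIIB) or HIV-2 (ROD). Cells were seeded into wells containing dilutions of compound and incubated 4 days at 37 °C. CEM giant cell formation was then examined microscopically.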

Assay [4] concerns HEL. Kind of assay: Inhibition of Varicella-Zoster virus (VZV) OKA strain induced cytopathicity in HEL cell line. It counts as functional, cell-based. The note with it: Homo sapiens. The essentials: as §1
In assay [5] the test system is E6SM. The assay is described as follows: Inhibition of thymidine kinase deficient Herpes simplex virus-1 VMW 1837 strain induced cytopathicity in E6SM cell line. It counts as functional, cell-based. The note with it: Homo sapiens. The essentials: as §1
The test system of assay [6] is Human alphaherpesvirus 3. The assay is described as follows: Inhibition of Thymidine kinase deficient (TK-) Varicella-Zoster virus (VZV) 07/1 strain induced cytopathicity n HEL cell line. It counts as functional, organism-based. The conditions noted are these: Human alphaherpesvirus 3, tk-07, HEL. In short, it runs like this: as §1
Assay [7] relates to HEL. The assay is described as follows: Inhibition of Varicella-Zoster virus (VZV) YS strain induced cytopathicity in HEL cell line. Type of assay: functional, cell-based. The note with it: Homo sapiens. The essentials:
as §1

The subject of assay [8] is HEL. Kind of assay: Inhibition of Thymidine kinase deficient (TK-) Varicella-Zoster virus (VZV) YS/R strain induced cytopathicity in HEL cell line. The note with it: Homo sapiens. Type of assay: functional, cell-based. The essentials:
as §1

For assay [9], the system named is E6SM. Kind of assay: Inhibition of Herpes simplex virus-2 (G strain) induced cytopathicity in E6SM cell line. Type of assay: functional, cell-based. The conditions noted are these: Homo sapiens. In short, it runs like this: as §1
Assay [10] relates to CCRF-CEM. Kind of assay: Inhibition of Human immunodeficiency virus (HIV) -1 III B strain induced cytopathicity in CEM cell line. It counts as functional, cell-based. In short, it runs like this: as §2
For assay [11], the system named is HeLa. Kind of assay: In vitro cytotoxicity against human cervix carcinoma HeLa S3 cells. It counts as functional. Also on record: concentration or dose not given beside the values. In short, it runs like this:
(§3)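 Cells were grown for 72 h at a constant compound concentration of 10 µM, then counted. Growth inhibition is given relative to cell counts in control cultures grown in medium without compound. Lines: mouse L1210 and L929, human HeLaS3 and CCRF-CEM.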

For assay [12], the system named is CCRF-CEM. The assay is described as follows: (§4) In vitro cytotoxicity against CCRF-CEM T lymphoblastoid cells. It counts as functional, Homo sapiens. In short, it runs like this:
as §3

Assay [13] deals with L929. The assay is described as follows: (§5) In vitro cytotoxicity against murine L929 cells. It counts as functional, Mus musculus. In short, it runs like this: as §3
Assay [14] relates to L1210. The assay is described as follows: (§6) In vitro cytotoxicity against L1210 mouse leukemia cells. Type of assay: functional. In short, it runs like this:
as §3

Assay [15] has as its system CCRF-CEM. Described as §4. Further details: concentration or dose not given beside the values. Type of assay: functional, Homo sapiens. The essentials:
as §3

The subject of assay [16] is L1210. Described as §6. Type of assay: functional. Also on record: concentration or dose not given beside the values. The essentials: as §3
Assay [17] has as its system L929. The description is as §5. Type of assay: functional, Mus musculus. Further details: concentration or dose not given beside the values. In short, it runs like this: as §3

What is called EC50 is the concentration needed to bring the measured effect to its halfway point.

Converted amounts (≈) assume the structure as drawn. A value given as a limit tells only on which side of the number the result lay.

Take `CN(C)c1cc(O)nc(N)n1`: the half-maximal effective concentration (EC50) is over 400 µg/mL in [1]; 132 µg/mL (≈ 856 µM) in assay [2]; over 100 µg/mL in assay [3]; over 50 µg/mL in assay [4]; over 400 µg/mL in assay [5]; over 50 µg/mL in [6]. Moreover, the EC50 was over 50 µg/mL in assay [7], over 50 µg/mL in assay [8], over 400 µg/mL in [9] and over 100 µg/mL in assay [10].

On to `Nc1nc(OCCOCP(=O)(O)O)cc(=O)n1CCOCP(=O)(O)O`, for which the EC50 is over 400 µg/mL in [1]; 107 µg/mL (≈ 265 µM) in [2]; over 100 µg/mL in assay [3]; over 50 µg/mL in assay [4]; over 400 µg/mL in [5]; over 50 µg/mL in assay [6]. The EC50 was over 50 µg/mL in assay [7], over 50 µg/mL in [8], over 400 µg/mL in assay [9] and over 100 µg/mL in assay [10]. Moreover, the Control in [11] came to 72%; in assay [12], 101%; in [13] it was 77%; in assay [14] it was 80%.

Consider `CC(C)OP(=O)(COCCOc1cc(N)ncn1)OC(C)C`, for which the EC50 was over 400 µg/mL in assay [1]; over 20 µg/mL in [3]; over 50 µg/mL in assay [4]; over 400 µg/mL in assay [5]; over 50 µg/mL in assay [6]; over 50 µg/mL in assay [7]. Besides, the values for the EC50 in assay [8], in assay [9] and in assay [10] were over 50 µg/mL, over 400 µg/mL and over 20 µg/mL, respectively.

`Cc1cc(=O)n(CCOCP(=O)(O)O)c(N)n1`: the EC50 is over 400 µg/mL in [1]; 122 µg/mL (≈ 464 µM) in [2]; over 100 µg/mL in [3]; over 50 µg/mL in assay [4]; over 400 µg/mL in assay [5]; over 50 µg/mL in assay [6]. Also, the EC50 in assay [7] is over 50 µg/mL; in assay [8], over 50 µg/mL; in assay [9] it was over 400 µg/mL; in assay [10], over 100 µg/mL. Further, the Control is recorded as 83% in [11], 100% in [15], 95% in assay [16] and 81% in [17].

Regarding `CN(C)c1cc(OCCOCP(=O)(O)O)nc(N)n1`, the EC50 in [1] was over 400 µg/mL; in assay [2], 133 µg/mL (≈ 455 µM); in assay [3], over 100 µg/mL; in [4], over 50 µg/mL; in [5] it was over 400 µg/mL; in assay [6], over 50 µg/mL. Besides, the EC50 in assay [7] was over 50 µg/mL; in assay [8] it was over 50 µg/mL; in assay [9], over 400 µg/mL; in assay [10] it was over 100 µg/mL. The Control in assay [11] is listed as 89%; in assay [15], 104%; in [16], 88%; in assay [17] it was 104%.

For the compound `Nc1cc(=O)n(CCOCP(=O)(O)O)cn1`, the EC50 in assay [1] is over 400 µg/mL; in assay [2], 138 µg/mL (≈ 554 µM); in assay [3] it was over 100 µg/mL; in assay [4], over 50 µg/mL; in assay [5], over 400 µg/mL; in [6], over 50 µg/mL. For the same compound, the EC50 in assay [7] was over 50 µg/mL; in assay [8], over 50 µg/mL; in assay [9], over 400 µg/mL; in assay [10] it was over 100 µg/mL. The Control in assay [11] was found to be 94%; in [15], 86%; in assay [16] it was 98%; in assay [17], 90%.

On to `Cc1cc(OCCOCP(=O)(O)O)nc(N)n1`, for which the EC50 in assay [1] was over 400 µg/mL; in [2], 89 µg/mL (≈ 338 µM); in [3], over 100 µg/mL; in assay [4], over 50 µg/mL; in assay [5] it was over 400 µg/mL; in [6], over 50 µg/mL. For the same compound, the EC50 in assay [7] is over 50 µg/mL; in [8], over 50 µg/mL; in [9], over 400 µg/mL; in [10], over 100 µg/mL. The Control in [11] was found to be 87%; in assay [15], 95%; in [16] it was 99%; in assay [17], 85%.

As for `Nc1cc(O)nc(SCCOCP(=O)(O)O)n1`, the EC50 in assay [1] is 240 µg/mL (≈ 853 µM); in assay [2], 72 µg/mL (≈ 256 µM); in [3], over 100 µg/mL; in [4], over 50 µg/mL; in [5] it was over 400 µg/mL; in assay [6], over 50 µg/mL. For the same compound, the EC50 was over 50 µg/mL in assay [7], over 50 µg/mL in assay [8], over 400 µg/mL in assay [9] and over 100 µg/mL in assay [10].

Consider `Nc1ncnc2c1ncn2CCOCP(=O)(O)O` [ADEFOVIR], for which the half-maximal effective concentration (EC50) turned out to be 7 µg/mL (≈ 25.6 µM) in [1]; 0.25 µg/mL (≈ 0.915 µM) in assay [2]; 2.5 µg/mL (≈ 9.15 µM) in assay [3]; 10 µg/mL (≈ 36.6 µM) in assay [4]; 7 µg/mL (≈ 25.6 µM) in [5]; 10 µg/mL (≈ 36.6 µM) in [6]. Besides, the half-maximal effective concentration (EC50) amounted to 10 µg/mL (≈ 36.6 µM) in [7], 10 µg/mL (≈ 36.6 µM) in assay [8], 7 µg/mL (≈ 25.6 µM) in [9] and 1.8 µg/mL (≈ 6.59 µM) in [10].

For the origin of these results see ChEMBL document CHEMBL1135936, “6-[2-(Phosphonomethoxy)alkoxy]pyrimidines with antiviral activity” (J Med Chem, 2002).
